Test results from ChEMBL document CHEMBL5137084 (J Med Chem, 2022).

Tests used:
[1] = Metabolic stability of the compound in carboxylesterase 1 knockout mouse brain assessed as parent compound remaining at 10 uM measured after 1 hr in by UPLC analysis; format: ADME, tissue-based
Summary of the method: (§1)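 Plasma, or liver or brain homogenised 10-fold in 0.1 M potassium phosphate buffer, from CES1−/− mice. Spiked with 10 μM prodrug (final) and shaken at 37 °C for 1 h, in triplicate. Samples at 0 and 1 h were quenched with three volumes of acetonitrile containing losartan. Intact prodrug was measured by UHPLC-orbitrap MS and expressed as % remaining, mean ± SE.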

[2] = Metabolic stability of the compound in carboxylesterase 1 knockout mouse liver assessed as parent compound remaining at 10 uM measured after 1 hr in by UPLC analysis; format: ADME, tissue-based; summary of the method: as §1
[3] = Metabolic stability of the compound in carboxylesterase 1 knockout mouse plasma assessed as parent compound remaining at 10 uM measured after 1 hr in by UPLC analysis; format: ADME, cell-free; summary of the method: as §1
[4] = Prodrug conversion in carboxylesterase 1 knockout C57BL/6 mouse brain assessed as increase in 2,6-Dimethoxy-4-(4-phenyl-5-thiophen-2-yl-1H-imidazol-2-yl)phenol release at 15.12 mg/kg, po administered as single dose measured after 2 hrs by LC-MS/MS analysis; format: ADME, organism-based; conditions: in vivo
[5] = Stability in carboxylesterase 1 knockout C57BL/6 mouse plasma assessed as intact compound level at 15.12 mg/kg, po administered as single dose measured upto 8 hrs by LC-MS/MS analysis; format: ADME, organism-based; conditions: read-out: Stability
[6] = Stability in carboxylesterase 1 knockout C57BL/6 mouse brain assessed as intact compound level at 15.12 mg/kg, po administered as single dose measured upto 8 hrs by LC-MS/MS analysis; format: ADME, organism-based; conditions: read-out: Stability
[7] = Tmax in carboxylesterase 1 knockout C57BL/6 mouse plasma at 15.12 mg/kg, po administered as single dose measured upto 8 hrs by LC-MS/MS analysis; format: ADME, organism-based
[8] = Tmax in carboxylesterase 1 knockout C57BL/6 mouse brain at 15.12 mg/kg, po administered as single dose measured upto 8 hrs by LC-MS/MS analysis; format: ADME, organism-based
[9] = Half life in carboxylesterase 1 knockout C57BL/6 mouse plasma at 15.12 mg/kg, po administered as single dose measured upto 8 hrs by LC-MS/MS analysis; format: ADME, organism-based
[10] = Half life in carboxylesterase 1 knockout C57BL/6 mouse brain at 15.12 mg/kg, po administered as single dose measured upto 8 hrs by LC-MS/MS analysis; format: ADME, organism-based
[11] = Prodrug conversion in carboxylesterase 1 knockout C57BL/6 mouse plasma assessed as Cmax of 2,6-Dimethoxy-4-(4-phenyl-5-thiophen-2-yl-1H-imidazol-2-yl)phenol at 15.12 mg/kg, po administered as single dose measured upto 8 hrs by LC-MS/MS analysis; format: ADME, organism-based; design: dose 15.12 mg/kg, time < 8 hrs, route po; conditions: in vivo
[12] = Prodrug conversion in carboxylesterase 1 knockout C57BL/6 mouse brain assessed as Cmax of 2,6-Dimethoxy-4-(4-phenyl-5-thiophen-2-yl-1H-imidazol-2-yl)phenol at 15.12 mg/kg, po administered as single dose measured upto 8 hrs by LC-MS/MS analysis; format: ADME, organism-based; design: dose 15.12 mg/kg, time < 8 hrs, route po; conditions: in vivo
[13] = Prodrug conversion in carboxylesterase 1 knockout C57BL/6 mouse plasma assessed as AUC of 2,6-Dimethoxy-4-(4-phenyl-5-thiophen-2-yl-1H-imidazol-2-yl)phenol at 15.12 mg/kg, po administered as single dose measured upto 8 hrs by LC-MS/MS analysis; format: ADME, organism-based; design: time < 8 hrs, dose 15.12 mg/kg, route po; conditions: in vivo
[14] = Prodrug conversion in carboxylesterase 1 knockout C57BL/6 mouse brain assessed as AUC of 2,6-Dimethoxy-4-(4-phenyl-5-thiophen-2-yl-1H-imidazol-2-yl)phenol at 15.12 mg/kg, po administered as single dose measured upto 8 hrs by LC-MS/MS analysis; format: ADME, organism-based; design: time < 8 hrs, dose 15.12 mg/kg, route po; conditions: in vivo
[15] = Prodrug conversion in carboxylesterase 1 knockout C57BL/6 mouse plasma assessed as increase in 2,6-Dimethoxy-4-(4-phenyl-5-thiophen-2-yl-1H-imidazol-2-yl)phenol release at 10 mg/kg, po administered as single dose measured after 2 hrs by LC-MS/MS analysis; format: ADME, organism-based; conditions: in vivo
[16] = Prodrug conversion in carboxylesterase 1 knockout C57BL/6 mouse brain assessed as increase in 2,6-Dimethoxy-4-(4-phenyl-5-thiophen-2-yl-1H-imidazol-2-yl)phenol release at 10 mg/kg, po administered as single dose measured after 2 hrs by LC-MS/MS analysis; format: ADME, organism-based; conditions: in vivo
[17] = Stability in carboxylesterase 1 knockout C57BL/6 mouse assessed as intact compound level at 10 mg/kg, po administered as single dose measured upto 8 hrs by LC-MS/MS analysis; format: ADME, organism-based; conditions: in vivo, read-out: Stability
[18] = Prodrug conversion in carboxylesterase 1 knockout C57BL/6 mouse assessed as increase in 2,6-Dimethoxy-4-(4-phenyl-5-thiophen-2-yl-1H-imidazol-2-yl)phenol release at 10 mg/kg, po administered as single dose measured after 2 hrs by LC-MS/MS analysis; format: ADME, organism-based; conditions: in vivo
[19] = Ratio of prodrug conversion in carboxylesterase 1 knockout C57BL/6 mouse brain to plasma assessed as 2,6-Dimethoxy-4-(4-phenyl-5-thiophen-2-yl-1H-imidazol-2-yl)phenol release at 10 mg/kg, po administered as single dose measured after 2 hrs by LC-MS/MS analysis; format: ADME, organism-based
Summary of the method: (§2)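 Mice are killed 2 h post-dose by CO2, with cardiac-puncture plasma and whole brain taken. After acetonitrile/losartan extraction, released parent and intact prodrug are measured by LC-MS/MS. Brain-to-plasma ratio is computed from released-parent levels; mean ± SEM.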

[20] = Drug release in carboxylesterase 1 knockout C57BL/6 mouse plasma at 10 mg/kg, po administered as single dose measured after 2 hrs by LC-MS/MS analysis; format: ADME, organism-based; conditions: in vivo, read-out: Activity; summary of the method: as §2
[21] = Drug release in carboxylesterase 1 knockout C57BL/6 mouse brain at 10 mg/kg, po administered as single dose measured after 2 hrs by LC-MS/MS analysis; format: ADME, organism-based; conditions: in vivo; summary of the method: as §2
[22] = Brain to plasma ratio in carboxylesterase 1 knockout C57BL/6 mouse at 10 mg/kg, po administered as single dose measured after 2 hrs by LC-MS/MS analysis; format: ADME, organism-based; summary of the method: as §2
[23] = Tmax in carboxylesterase 1 knockout C57BL/6 mouse plasma at 10 mg/kg, po administered as single dose measured upto 8 hrs by LC-MS/MS analysis; format: ADME, organism-based
Summary of the method: (§3)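 Cardiac blood is spun to plasma and brains are flash frozen. Intact prodrug and released parent are quantified by LC-MS/MS against matrix-matched standards. Parameters come from non-compartmental analysis; mean ± SEM.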

[24] = Tmax in carboxylesterase 1 knockout C57BL/6 mouse brain at 10 mg/kg, po administered as single dose measured upto 8 hrs by LC-MS/MS analysis; format: ADME, organism-based; summary of the method: as §3
[25] = Half life in carboxylesterase 1 knockout C57BL/6 mouse plasma at 10 mg/kg, po administered as single dose measured upto 8 hrs by LC-MS/MS analysis; format: ADME, organism-based; summary of the method: as §3
[26] = Half life in carboxylesterase 1 knockout C57BL/6 mouse brain at 10 mg/kg, po administered as single dose measured upto 8 hrs by LC-MS/MS analysis; format: ADME, organism-based; summary of the method: as §3
[27] = Cmax in carboxylesterase 1 knockout C57BL/6 mouse plasma at 10 mg/kg, po administered as single dose measured upto 8 hrs by LC-MS/MS analysis; format: ADME, organism-based; design: time < 8 hrs, dose 10 mg/kg, route po; conditions: in vivo; summary of the method: as §3
[28] = Cmax in carboxylesterase 1 knockout C57BL/6 mouse brain at 10 mg/kg, po administered as single dose measured upto 8 hrs by LC-MS/MS analysis; format: ADME, organism-based; design: time < 8 hrs, dose 10 mg/kg, route po; conditions: in vivo; summary of the method: as §3
[29] = AUC in carboxylesterase 1 knockout C57BL/6 mouse plasma at 10 mg/kg, po administered as single dose measured upto 8 hrs by LC-MS/MS analysis; format: ADME, organism-based; design: time < 8 hrs, dose 10 mg/kg, route po; conditions: in vivo; summary of the method: as §3
[30] = AUC in carboxylesterase 1 knockout C57BL/6 mouse brain at 10 mg/kg, po administered as single dose measured upto 8 hrs by LC-MS/MS analysis; format: ADME, organism-based; design: time < 8 hrs, dose 10 mg/kg, route po; conditions: in vivo; summary of the method: as §3

SMILES	Stability [1] [%]	Stability [2] [%]	Stability [3] [%]	further results
CCCCCN(C)C(=O)Oc1c(OC)cc(-c2nc(-c3ccccc3)c(-c3cccs3)[nH]2)cc1OC	86	85	50	
COc1cc(-c2nc(-c3ccccc3)c(-c3cccs3)[nH]2)cc(OC)c1OC(=O)N1CCC(N2CCCCC2)CC1	48		90	Drug metabolism [4]: 72.3 nM; concentration at 8 h [5]: 195 nM; concentration at 8 h [6]: 86.5 nM; Tmax [7]: 60 min; Tmax [8]: 60 min; half-life [9]: 84 min; half-life [10]: 180 min; Cmax [11]: 148.9 pmol·h/g; Cmax [12]: 403 pmol·h/g; AUC [13]: 273.4 pmol·h/g; AUC [14]: 187.1 pmol·h/g
COc1cc(-c2nc(-c3ccccc3)c(-c3cccs3)[nH]2)cc(OC)c1OC(=O)C1=CN(C)C=CC1	46	22	52	Drug metabolism [15]: 28.3 nM; Drug metabolism [16]: 2.2 nM
COc1cc(-c2nc(-c3ccccc3)c(-c3cccs3)[nH]2)cc(OC)c1OC(=O)N(C)C	100	100	96	concentration at 8 h [17]: 4300 nM; Drug metabolism [18]: 540.9 nM
CCCCCNC(=O)Oc1c(OC)cc(-c2nc(-c3ccccc3)c(-c3cccs3)[nH]2)cc1OC	68	83	60	
COc1cc(-c2nc(-c3ccccc3)c(-c3cccs3)[nH]2)cc(OC)c1OC(C)=O	6	0	28	
COc1cc(-c2nc(-c3ccccc3)c(-c3cccs3)[nH]2)cc(OC)c1OC(=O)N1C2CCC1CC(N1CCCCC1)C2 (centres undefined)	84	78	87	
CCCCCC(=O)Oc1c(OC)cc(-c2nc(-c3ccccc3)c(-c3cccs3)[nH]2)cc1OC	63	1	13	Drug metabolism [15]: 355 nM; Drug metabolism [16]: 36.5 nM; BPR [19]: 0.1
CCCCCCCNC(=O)Oc1c(OC)cc(-c2nc(-c3ccccc3)c(-c3cccs3)[nH]2)cc1OC	84	97	60	
COc1cc(-c2nc(-c3ccccc3)c(-c3cccs3)[nH]2)cc(OC)c1OC(=O)OC(OC(=O)C(C)(C)C)c1ccccc1 (centres undefined)	69	80	83	
COc1cc(-c2nc(-c3ccccc3)c(-c3cccs3)[nH]2)cc(OC)c1OP(=O)(O)O	102	55	91	
COc1cc(-c2nc(-c3ccccc3)c(-c3cccs3)[nH]2)cc(OC)c1OCOP(=O)(O)OCOC(=O)OC(C)C	79	11	100	
CCC1CCCC(CC)N1C(=O)Oc1c(OC)cc(-c2nc(-c3ccccc3)c(-c3cccs3)[nH]2)cc1OC (centres undefined)	90	51	78	
COc1cc(-c2nc(-c3ccccc3)c(-c3cccs3)[nH]2)cc(OC)c1OC(=O)C(C)(C)C	93	0	1	
COc1cc(-c2nc(-c3ccccc3)c(-c3cccs3)[nH]2)cc(OC)c1OC(=O)N1C2CCCC1CC2	76	95	85	
COc1cc(-c2nc(-c3cccs3)c(-c3ccccc3)[nH]2)cc(OC)c1O	89	98	103	concentration [20]: 23 nM; Activity [21]: 4.9 nM; Kp at 2 h [22]: 0.1; Tmax [23]: 30 min; Tmax [24]: 30 min; half-life [25]: 27.6 min; half-life [26]: 37.8 min; Cmax [27]: 307 nM; Cmax [28]: 60 pmol/g; AUC [29]: 0.27 µM·h; AUC [30]: 52.8 pmol·h/g
COc1cc(-c2nc(-c3ccccc3)c(-c3cccs3)[nH]2)cc(OC)c1OCOP(=O)(O)O	1	21	96	
